# Laboratory results reported in ChEMBL document CHEMBL3779840, “Discovery of 2-((3-Amino-4-methylphenyl)amino)-N-(2-methyl-5-(3-(trifluoromethyl)benzamido)phenyl)-4-(methylamino)pyrimidine-5-carboxamide (CHMFL-ABL-053) as a Potent, Selective, and Orally Available BCR-ABL/SRC/p38 Kinase Inhibitor for Chronic Myeloid Leukemia” (J Med Chem, 2016).
# Activity calls are given as the source filed them. No cut-off for these calls is given here.
# Experiments:
# K562 [1] = experiment: Antiproliferative activity against human K562 cells assessed as cell viability after 72 hrs by CellTiter-Glo or CCK-8 assay; assay type: functional; settings: K562, 72 h
# [2] = Antiproliferative activity against human KU812 cells assessed as cell viability after 72 hrs by CellTiter-Glo or CCK-8 assay; assay type: functional; settings: KU812, 72 h
# [3] = biological target: Bcr/Abl fusion protein (Homo sapiens) (UniProt P00519+P11274); experiment: Inhibition of BCR/ABL in human KU812 cells assessed as downregulation of ERK phosphorylation at Thr202/Tyr204 site after 1 hr by immunoblotting method; assay type: cell-based
# Outline: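 KU812, K562 and MEG-01 cells were exposed to compound at the indicated concentrations for 1 h. Whole-cell lysates were then analysed by Western blot for phosphorylated signaling proteins.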
# [4] = biological target: T1, Proto-oncogene tyrosine-protein kinase Src (Homo sapiens, UniProt P12931); experiment: Inhibition of SRC phosphorylation in human KU812 cells at 0.01 to 3 uM after 1 hr by immunoblotting method; assay type: cell-based
# T1 sequence (P12931 2-536 limits assumed): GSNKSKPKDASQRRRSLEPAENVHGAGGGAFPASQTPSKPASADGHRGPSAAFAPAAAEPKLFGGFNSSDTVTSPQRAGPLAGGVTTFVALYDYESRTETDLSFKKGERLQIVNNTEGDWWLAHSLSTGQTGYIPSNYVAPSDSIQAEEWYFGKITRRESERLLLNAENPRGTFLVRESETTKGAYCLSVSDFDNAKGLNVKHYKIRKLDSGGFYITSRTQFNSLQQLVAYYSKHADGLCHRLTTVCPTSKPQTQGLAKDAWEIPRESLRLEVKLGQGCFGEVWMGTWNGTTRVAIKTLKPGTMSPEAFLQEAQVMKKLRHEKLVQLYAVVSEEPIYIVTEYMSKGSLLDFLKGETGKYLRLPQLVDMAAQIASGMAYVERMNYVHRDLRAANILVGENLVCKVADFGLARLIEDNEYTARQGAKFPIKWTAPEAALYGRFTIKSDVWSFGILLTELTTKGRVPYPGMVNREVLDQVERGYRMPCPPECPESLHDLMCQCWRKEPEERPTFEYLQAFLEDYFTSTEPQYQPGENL
# Outline: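 Cells were treated for 1 h at the indicated concentrations. Whole-cell lysates were then analysed by Western blot for phosphorylation of signalling proteins in the BCR-ABL pathway.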
# KU812 cell line = experiment: Induction of cell cycle arrest in human KU812 cells assessed as accumulation at G0/G1-phase after 12 hrs by propidium iodide/RNase staining based flow cytometry; assay type: functional
# K562 [5] = experiment: Induction of apoptosis in human K562 cells assessed as increase in cleaved PARP level at 100 nM after 48 hrs by immunoblotting method; assay type: functional, cell-based
# MEG-01 = experiment: Induction of apoptosis in human MEG01 cells assessed as increase in cleaved PARP level at 100 nM after 48 hrs by immunoblotting method; assay type: functional, cell-based
# [6] = Cmax in Sprague-Dawley rat at 1 mg/kg, iv; assay type: ADME, organism-based; set-up: dose 1 mg/kg, route intravenous; settings: in vivo
# [7] = AUC(0 to t) in Sprague-Dawley rat at 10 mg/kg, po; assay type: ADME, organism-based; settings: in vivo
# [8] = AUC(0 to infinity) in Sprague-Dawley rat at 1 mg/kg, iv; assay type: ADME, organism-based; set-up: dose 1 mg/kg, route intravenous, time infinity; settings: in vivo
# [9] = AUC(0 to infinity) in Sprague-Dawley rat at 10 mg/kg, po; assay type: ADME, organism-based; set-up: dose 10 mg/kg, time infinity, route oral; settings: in vivo
# K562 [10] = experiment: Induction of apoptosis in human K562 cells xenografted in nu/nu mouse at 25 and 50 mg/kg/day, qd administered through oral gavage measured after 16 days by TUNEL staining-based assay; assay type: functional, organism-based
# Outline: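 Female nu/nu mice bore established K562 xenografts and received daily oral dosing at 25.0 or 50.0 mg/kg/d, or vehicle, starting when tumors reached 200 to 400 mm3, for 16 days. Groups had 5 animals; data are mean ± SEM. Tumor size and body weight were normalized to initial values, and final tumor weight was recorded. Tumor tissue was stained with HE, Ki-67 and TUNEL.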
# [11] = biological target: Tyrosine-protein kinase Blk (Homo sapiens) (UniProt P51451); experiment: Inhibition of partial length human wild type BLK expressed in bacterial expression system assessed as residual activity at 1 uM relative to control
# Tyrosine-protein kinase Blk (Homo sapiens), sequence (P51451 2-505 limits assumed): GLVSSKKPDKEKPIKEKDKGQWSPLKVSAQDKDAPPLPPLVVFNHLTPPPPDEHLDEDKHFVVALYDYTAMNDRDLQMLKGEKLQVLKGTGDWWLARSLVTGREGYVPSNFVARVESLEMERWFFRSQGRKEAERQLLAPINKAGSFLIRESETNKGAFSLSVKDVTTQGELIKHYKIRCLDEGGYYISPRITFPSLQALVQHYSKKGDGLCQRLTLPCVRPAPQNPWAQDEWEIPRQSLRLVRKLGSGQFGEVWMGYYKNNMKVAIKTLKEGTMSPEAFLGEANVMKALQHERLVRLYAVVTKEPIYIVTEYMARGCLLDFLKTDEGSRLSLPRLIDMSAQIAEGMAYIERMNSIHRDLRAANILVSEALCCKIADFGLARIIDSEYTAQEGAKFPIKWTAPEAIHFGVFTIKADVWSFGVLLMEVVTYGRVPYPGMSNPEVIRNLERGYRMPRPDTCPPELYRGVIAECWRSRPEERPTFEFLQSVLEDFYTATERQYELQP
# [12] = biological target: T2, Epithelial discoidin domain-containing receptor 1 (Homo sapiens, UniProt Q08345); experiment: Inhibition of partial length human wild type DDR1 expressed in bacterial expression system assessed as residual activity at 1 uM relative to control
# T2 sequence (Q08345 whole entry, the tested form may be a part): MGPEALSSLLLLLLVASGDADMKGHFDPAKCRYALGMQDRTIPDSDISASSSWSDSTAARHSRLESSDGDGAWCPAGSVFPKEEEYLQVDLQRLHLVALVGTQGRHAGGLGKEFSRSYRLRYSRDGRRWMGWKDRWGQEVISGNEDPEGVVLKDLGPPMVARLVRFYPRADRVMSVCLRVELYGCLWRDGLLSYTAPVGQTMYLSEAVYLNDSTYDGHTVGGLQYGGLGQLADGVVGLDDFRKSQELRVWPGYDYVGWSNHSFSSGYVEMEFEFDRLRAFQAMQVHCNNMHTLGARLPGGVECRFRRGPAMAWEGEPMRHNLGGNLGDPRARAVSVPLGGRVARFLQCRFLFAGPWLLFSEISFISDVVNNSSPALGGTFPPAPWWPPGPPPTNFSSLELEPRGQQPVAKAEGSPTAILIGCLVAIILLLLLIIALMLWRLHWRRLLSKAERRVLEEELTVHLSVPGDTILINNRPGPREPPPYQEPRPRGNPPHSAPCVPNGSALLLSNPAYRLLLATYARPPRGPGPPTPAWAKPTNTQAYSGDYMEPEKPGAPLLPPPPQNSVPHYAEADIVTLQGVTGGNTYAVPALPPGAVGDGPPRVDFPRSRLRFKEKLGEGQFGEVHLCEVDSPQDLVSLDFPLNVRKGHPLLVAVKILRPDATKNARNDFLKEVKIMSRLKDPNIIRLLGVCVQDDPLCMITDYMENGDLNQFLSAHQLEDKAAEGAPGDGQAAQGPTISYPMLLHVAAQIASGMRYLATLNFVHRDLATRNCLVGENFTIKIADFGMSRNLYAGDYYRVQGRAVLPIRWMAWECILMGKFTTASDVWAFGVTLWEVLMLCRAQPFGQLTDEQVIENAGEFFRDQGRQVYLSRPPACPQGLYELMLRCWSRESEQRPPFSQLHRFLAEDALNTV
# [13] = biological target: Ephrin type-A receptor 8 (Homo sapiens) (UniProt P29322); experiment: Inhibition of partial length human wild type EPHA8 expressed in bacterial expression system assessed as residual activity at 1 uM relative to control
# [14] = biological target: Tyrosine-protein kinase HCK (Homo sapiens) (UniProt P08631); experiment: Inhibition of full length human wild type HCK expressed in bacterial expression system assessed as residual activity at 1 uM relative to control
# Tyrosine-protein kinase HCK (Homo sapiens), sequence (P08631 2-526 limits assumed): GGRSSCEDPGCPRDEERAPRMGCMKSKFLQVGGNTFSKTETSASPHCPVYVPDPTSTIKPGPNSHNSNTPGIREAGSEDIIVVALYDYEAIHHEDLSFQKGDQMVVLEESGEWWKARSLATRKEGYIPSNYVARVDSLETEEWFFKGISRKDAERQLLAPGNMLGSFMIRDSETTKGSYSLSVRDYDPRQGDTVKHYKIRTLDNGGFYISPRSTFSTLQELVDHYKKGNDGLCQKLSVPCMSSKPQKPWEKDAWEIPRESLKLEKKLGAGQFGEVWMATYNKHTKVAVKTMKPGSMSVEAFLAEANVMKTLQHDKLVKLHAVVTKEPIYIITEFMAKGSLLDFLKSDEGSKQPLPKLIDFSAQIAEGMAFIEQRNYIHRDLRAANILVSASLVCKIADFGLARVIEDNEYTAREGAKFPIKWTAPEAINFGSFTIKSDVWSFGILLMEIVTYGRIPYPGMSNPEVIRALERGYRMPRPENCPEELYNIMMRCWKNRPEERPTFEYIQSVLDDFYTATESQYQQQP
# [15] = test system: Mast/stem cell growth factor receptor Kit (Homo sapiens), P10721 [V559D]; experiment: Inhibition of partial length human KIT V559D mutant expressed in bacterial expression system assessed as residual activity at 1 uM relative to control
# Mast/stem cell growth factor receptor Kit (Homo sapiens), P10721 [V559D], sequence (P10721 whole entry V559D): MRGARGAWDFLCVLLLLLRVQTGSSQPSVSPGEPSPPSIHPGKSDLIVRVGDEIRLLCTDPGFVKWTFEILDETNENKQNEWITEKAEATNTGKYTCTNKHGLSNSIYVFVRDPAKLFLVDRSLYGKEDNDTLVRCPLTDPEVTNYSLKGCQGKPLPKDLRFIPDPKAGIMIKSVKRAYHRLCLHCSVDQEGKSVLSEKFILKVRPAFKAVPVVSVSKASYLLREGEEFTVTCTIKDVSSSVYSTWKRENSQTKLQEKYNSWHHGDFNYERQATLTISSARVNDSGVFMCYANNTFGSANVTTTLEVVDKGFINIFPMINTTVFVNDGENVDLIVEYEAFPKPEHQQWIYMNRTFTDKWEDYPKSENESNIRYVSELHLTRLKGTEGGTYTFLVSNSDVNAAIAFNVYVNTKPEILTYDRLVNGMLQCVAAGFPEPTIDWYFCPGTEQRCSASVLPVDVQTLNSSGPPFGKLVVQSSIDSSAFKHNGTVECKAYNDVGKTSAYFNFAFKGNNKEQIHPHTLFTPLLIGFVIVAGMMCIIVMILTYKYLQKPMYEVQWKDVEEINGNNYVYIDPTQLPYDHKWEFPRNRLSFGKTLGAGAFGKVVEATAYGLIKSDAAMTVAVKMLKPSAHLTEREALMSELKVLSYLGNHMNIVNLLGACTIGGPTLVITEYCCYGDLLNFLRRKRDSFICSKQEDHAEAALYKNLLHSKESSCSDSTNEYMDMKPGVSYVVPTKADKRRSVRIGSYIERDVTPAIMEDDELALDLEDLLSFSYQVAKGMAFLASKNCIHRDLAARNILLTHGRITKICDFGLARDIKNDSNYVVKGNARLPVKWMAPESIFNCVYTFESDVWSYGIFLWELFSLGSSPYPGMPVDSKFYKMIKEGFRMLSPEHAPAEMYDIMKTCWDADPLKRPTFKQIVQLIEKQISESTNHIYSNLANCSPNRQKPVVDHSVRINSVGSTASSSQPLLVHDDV
# [16] = biological target: Mitogen-activated protein kinase 14 (Homo sapiens, UniProt Q16539); experiment: Inhibition of full length human wild type p38-alpha expressed in bacterial expression system assessed as residual activity at 1 uM relative to control
# [17] = biological target: Transcription factor ETV6/Tyrosine-protein kinase ABL1 (Homo sapiens) (UniProt P00519+P41212); settings: BaF3
# Transcription factor ETV6/Tyrosine-protein kinase ABL1 (Homo sapiens), sequence (P00519 whole entry, looked up): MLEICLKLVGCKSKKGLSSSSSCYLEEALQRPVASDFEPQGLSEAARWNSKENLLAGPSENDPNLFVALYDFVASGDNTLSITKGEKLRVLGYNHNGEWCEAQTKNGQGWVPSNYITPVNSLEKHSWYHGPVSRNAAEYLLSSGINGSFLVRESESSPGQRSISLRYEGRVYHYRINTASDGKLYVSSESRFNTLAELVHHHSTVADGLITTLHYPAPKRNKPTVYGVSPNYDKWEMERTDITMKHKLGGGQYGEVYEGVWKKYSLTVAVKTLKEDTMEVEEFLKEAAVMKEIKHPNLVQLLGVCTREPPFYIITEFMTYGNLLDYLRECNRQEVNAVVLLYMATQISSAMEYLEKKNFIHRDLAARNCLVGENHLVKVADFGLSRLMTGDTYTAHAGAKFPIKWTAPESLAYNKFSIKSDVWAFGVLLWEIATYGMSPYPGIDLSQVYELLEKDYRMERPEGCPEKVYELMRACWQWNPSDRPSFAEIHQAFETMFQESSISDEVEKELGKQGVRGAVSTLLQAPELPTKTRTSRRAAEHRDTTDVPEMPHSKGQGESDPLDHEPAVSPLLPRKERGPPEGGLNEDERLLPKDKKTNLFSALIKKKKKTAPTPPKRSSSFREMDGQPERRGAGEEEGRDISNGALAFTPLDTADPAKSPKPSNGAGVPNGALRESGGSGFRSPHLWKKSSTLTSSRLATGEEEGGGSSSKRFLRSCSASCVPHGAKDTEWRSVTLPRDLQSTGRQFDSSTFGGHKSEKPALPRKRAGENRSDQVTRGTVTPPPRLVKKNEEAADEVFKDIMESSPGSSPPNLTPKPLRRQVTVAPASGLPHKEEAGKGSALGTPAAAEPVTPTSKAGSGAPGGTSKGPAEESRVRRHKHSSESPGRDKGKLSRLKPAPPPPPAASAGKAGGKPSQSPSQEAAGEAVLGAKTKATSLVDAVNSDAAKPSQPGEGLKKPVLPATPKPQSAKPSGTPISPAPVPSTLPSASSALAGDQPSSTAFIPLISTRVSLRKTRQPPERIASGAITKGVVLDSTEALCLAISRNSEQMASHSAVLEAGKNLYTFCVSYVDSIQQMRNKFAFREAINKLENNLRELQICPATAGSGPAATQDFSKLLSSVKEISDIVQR
# Transcription factor ETV6/Tyrosine-protein kinase ABL1 (Homo sapiens), sequence (P41212 whole entry, looked up): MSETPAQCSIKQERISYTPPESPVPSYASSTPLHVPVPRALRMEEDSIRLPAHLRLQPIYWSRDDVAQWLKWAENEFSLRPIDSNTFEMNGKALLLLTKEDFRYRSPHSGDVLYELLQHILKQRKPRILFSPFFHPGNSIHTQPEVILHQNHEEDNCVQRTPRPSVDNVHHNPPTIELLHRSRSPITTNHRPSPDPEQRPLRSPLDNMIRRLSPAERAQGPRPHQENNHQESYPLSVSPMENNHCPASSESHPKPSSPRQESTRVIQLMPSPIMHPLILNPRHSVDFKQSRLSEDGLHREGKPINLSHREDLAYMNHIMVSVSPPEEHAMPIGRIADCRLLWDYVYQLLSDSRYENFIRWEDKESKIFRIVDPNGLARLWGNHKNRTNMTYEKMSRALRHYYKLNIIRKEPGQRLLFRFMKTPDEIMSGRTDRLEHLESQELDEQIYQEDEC
# [18] = biological target: T1, Proto-oncogene tyrosine-protein kinase Src; settings: BaF3
# [19] = biological target: T2, Epithelial discoidin domain-containing receptor 1; settings: BaF3
# [20] = biological target: T3, Discoidin domain-containing receptor 2 (Homo sapiens) (UniProt Q16832); settings: BaF3
# T3 sequence (whole entry): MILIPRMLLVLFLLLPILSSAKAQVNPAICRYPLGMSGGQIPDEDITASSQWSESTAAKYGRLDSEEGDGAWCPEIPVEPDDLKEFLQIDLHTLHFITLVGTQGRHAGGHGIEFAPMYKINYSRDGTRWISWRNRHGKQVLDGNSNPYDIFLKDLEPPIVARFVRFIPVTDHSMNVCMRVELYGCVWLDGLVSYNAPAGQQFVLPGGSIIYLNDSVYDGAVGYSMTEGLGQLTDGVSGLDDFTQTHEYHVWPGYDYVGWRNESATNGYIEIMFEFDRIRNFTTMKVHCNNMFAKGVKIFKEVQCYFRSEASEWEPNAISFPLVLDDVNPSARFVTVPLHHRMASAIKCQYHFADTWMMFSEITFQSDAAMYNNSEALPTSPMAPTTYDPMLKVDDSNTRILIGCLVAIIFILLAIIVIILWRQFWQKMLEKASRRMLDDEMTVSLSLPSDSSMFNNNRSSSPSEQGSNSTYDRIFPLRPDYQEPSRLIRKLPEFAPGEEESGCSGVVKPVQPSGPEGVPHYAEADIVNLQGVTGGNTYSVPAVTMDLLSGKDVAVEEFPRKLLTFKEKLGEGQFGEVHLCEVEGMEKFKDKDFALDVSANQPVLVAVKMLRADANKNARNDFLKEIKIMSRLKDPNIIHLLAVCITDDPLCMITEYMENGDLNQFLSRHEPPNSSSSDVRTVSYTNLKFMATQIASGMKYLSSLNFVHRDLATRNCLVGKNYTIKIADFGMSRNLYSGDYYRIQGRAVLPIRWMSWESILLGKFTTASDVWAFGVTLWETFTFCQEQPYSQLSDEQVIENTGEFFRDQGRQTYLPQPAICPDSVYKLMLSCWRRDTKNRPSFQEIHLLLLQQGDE
# [21] = test system: Bcr/Abl fusion protein (Homo sapiens), P00519+P11274 [F317L]; settings: BaF3
# [22] = test system: Bcr/Abl fusion protein (Homo sapiens), P00519+P11274 [M351T]; settings: BaF3
# [23] = test system: Bcr/Abl fusion protein (Homo sapiens), P00519+P11274 [Q252H]; settings: BaF3
# BaF3 = settings: Homo sapiens
compound,measurement,setting,value
CNc1nc(Nc2ccc(C)c(N)c2)ncc1C(=O)Nc1cc(NC(=O)c2cccc(C(F)(F)F)c2)ccc1C,GI50,K562 [1],14 nM
same,GI50,[2],25 nM
same,inhibition,[3],Dose-dependent effect
same,inhibition,[4],inactive
same,Activity,KU812 cell line,Dose-dependent effect
same,Activity,K562 [5],Active
same,Activity,MEG-01,Active
same,Cmax,[6],2400 ng/mL
same,AUC(0-t),[7],1720 ng·h/mL
same,AUC(0-inf),[8],721 ng·h/mL
same,AUC(0-inf),[9],1740 ng·h/mL
same,Activity,K562 [10],Active
same,Activity,[11],0.55%
same,Activity,[12],0%
same,Activity,[13],0.8%
same,Activity,[14],0.7%
same,Activity,[15],1%
same,Activity,[16],0%
same,GI50,[17],53 nM
same,GI50,[18],200 nM
same,GI50,[19],3300 nM
same,GI50,[20],> 10000 nM
same,GI50,[21],45 nM
same,GI50,[22],45 nM
same,GI50,[23],140 nM
same,GI50,BaF3,9250 nM
